Test results published in ChEMBL document CHEMBL3992541, “Combined treatment with zingerone and its novel derivative synergistically inhibits TGF-β1 induced epithelial-mesenchymal transition, migration and invasion of human hepatocellular carcinoma cells” (2017).
One block for each compound: values may come before it. Activity calls are given as the source filed them. The rule behind the calls is not given here.

How the values were obtained:
SNU-182 [1] = assay: Inhibition of TGFbeta1-induced epithelial-mesenchymal transition in human SNU182 cells assessed as reduction in upregulation of Snail expression at 40 uM preincubated for 2 hrs followed by TGFbeta1 addition measured after 48 hrs by Western blot method; type: functional, cell-based
In short: (§1)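 SNU182 cells pretreated 2 h with single agents (12.5 or 40 µM) or the mixture (20 and 40 µM), then stimulated with TGF-β1 5 ng/ml for 48 h. E-cadherin and Snail protein detected by Western blot, with GAPDH as loading control.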

SNU-182 [2] = assay: Inhibition of TGFbeta1-induced epithelial-mesenchymal transition in human SNU182 cells assessed as reduction in upregulation of Snail expression preincubated for 2 hrs followed by TGFbeta1 addition measured after 48 hrs in presence of (E)-1-(9-Ethyl-9H-carbazol-3-yl)-5-(4-hydroxy-3-methoxyphenyl)pent-1-en-3-one by Western blot method; type: functional, cell-based; in short: as §1
SNU-182 [3] = assay: Inhibition of TGFbeta1-induced epithelial-mesenchymal transition in human SNU182 cells assessed as reduction in mesenchymal phenotype preincubated for 2 hrs followed by TGFbeta1 addition measured after 48 hrs in presence of (E)-1-(9-Ethyl-9H-carbazol-3-yl)-5-(4-hydroxy-3-methoxyphenyl)pent-1-en-3-one; type: functional, cell-based
In short: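 Cells preincubated 2 h in serum-free medium with the mixture (20 and 40 µM), then treated with TGF-β1 5 ng/ml for 48 h. Morphology (spindle-like, elongated shape, scattering) assessed by microscopy.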

SNU-182 [4] = assay: Inhibition of TGFbeta1-induced epithelial-mesenchymal transition in human SNU182 cells assessed as reduction in MMP9 mRNA expression at 40 uM preincubated for 2 hrs followed by TGFbeta1 addition measured after 48 hrs by qRT-PCR method; type: functional, cell-based
In short: (§2)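 SNU182 cells pretreated 2 h with single agents (12.5 or 40 µM) or the mixture (20 or 40 µM), then TGF-β 5 ng/ml for 48 h. MMP-2 and MMP-9 mRNA measured by RT-PCR with densitometry and by qRT-PCR, fold change by the 2^-ΔΔCt method. Mean±SD of triplicates.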

SNU-182 [5] = assay: Inhibition of TGFbeta1-induced epithelial-mesenchymal transition in human SNU182 cells assessed as reduction in MMP9 activity measured after 48 hrs in presence of (E)-1-(9-Ethyl-9H-carbazol-3-yl)-5-(4-hydroxy-3-methoxyphenyl)pent-1-en-3-one by gelatin zymography assay; type: functional, cell-based
In short: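 Cells serum-starved overnight in 0.2% FBS medium, then left untreated or given TGF-β 5 ng/ml and/or the mixture for 48 h. MMP-2 and MMP-9 activity in conditioned medium determined by gelatin zymography.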

[6] = molecular target: T1, NF-kappa-B inhibitor alpha (Homo sapiens) (UniProt P25963); assay: Inhibition of TGFbeta1-induced IkB-alpha phosphorylation in human SNU182 cells at 20 to 40 uM preincubated for 2 hrs followed by TGFbeta1 addition measured after 120 mins in presence of (E)-1-(9-Ethyl-9H-carbazol-3-yl)-5-(4-hydroxy-3-methoxyphenyl)pent-1-en-3-one by Western blot method; type: cell-based
T1 sequence (whole entry): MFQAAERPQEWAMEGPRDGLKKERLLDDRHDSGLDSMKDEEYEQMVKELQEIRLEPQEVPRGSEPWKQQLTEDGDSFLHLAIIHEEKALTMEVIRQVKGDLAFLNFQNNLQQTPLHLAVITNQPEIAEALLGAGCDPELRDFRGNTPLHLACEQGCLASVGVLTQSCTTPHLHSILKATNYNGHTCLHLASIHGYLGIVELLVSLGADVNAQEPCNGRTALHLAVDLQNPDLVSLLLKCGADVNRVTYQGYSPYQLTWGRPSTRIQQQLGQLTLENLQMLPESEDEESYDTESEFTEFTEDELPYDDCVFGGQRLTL
In short: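 SNU182 cells pretreated with the mixture (20 and 40 µM) for 2 h, then exposed to TGF-β1 for 120 min. IκB protein assessed by Western blot, with GAPDH loading control.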

[7] = molecular target: Mitogen-activated protein kinase; ERK1/ERK2 (Homo sapiens) (UniProt P27361+P28482); assay: Inhibition of TGFbeta1-induced p44/42 MAPK phosphorylation in human SNU182 cells measured after 48 hrs in presence of (E)-1-(9-Ethyl-9H-carbazol-3-yl)-5-(4-hydroxy-3-methoxyphenyl)pent-1-en-3-one by Western blot method; type: cell-based
In short: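 SNU182 cells incubated 48 h with TGF-β1 5 ng/ml alone or together with the mixture at 20 and 40 µM, then lysed. Phospho-p42/44 MAPK detected by Western blot, with total p42/44 MAPK as loading control.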

Homo sapiens [8] = species on record: Homo sapiens; assay: Inhibition of TGFbeta1-induced NF-kB binding activity in human SNU182 cells at 20 to 40 uM measured after 48 hrs in presence of (E)-1-(9-Ethyl-9H-carbazol-3-yl)-5-(4-hydroxy-3-methoxyphenyl)pent-1-en-3-one by luciferase reporter gene assay; type: cell-based
In short: (§3)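 Cells transfected with pGL4.32-NF-κB-RE-Luc or empty pGL4.32, then treated with the mixture and/or TGF-β1. Luciferase reporter activity read. Mean±SD of triplicates.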

SNU-182 [9] = assay: Growth inhibition of human SNU182 cells after 48 hrs by CCK8 assay; type: functional, cell-based
SNU-182 [10] = assay: Growth inhibition of human SNU182 cells assessed as cell growth at 50 uM after 48 hrs by CCK8 assay relative to control; type: functional; details: SNU-182, 48 h, read-out: Activity
SNU-182 [11] = assay: Inhibition of TGFbeta1-induced epithelial-mesenchymal transition in human SNU182 cells assessed as reduction in downregulation of E-cadherin expression at 12.5 uM preincubated for 2 hrs followed by TGFbeta1 addition measured after 48 hrs by Western blot method; type: functional, cell-based; in short: as §1
[12] = molecular target: Mothers against decapentaplegic homolog 2 (Homo sapiens) (UniProt Q15796); assay: Inhibition of TGFbeta1-induced SMAD2 phosphorylation in human SNU182 cells at 20 to 40 uM preincubated for 2 hrs followed by TGFbeta1 addition measured after 48 hrs in presence of zingerone by Western blot method; type: cell-based
In short: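 SNU182 cells given the mixture (20 and 40 µM) for 2 h, then TGF-β1 5 ng/ml for 48 h. Smad2/3 phosphorylation by Western blot, with total Smad2/3 as loading control.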

SNU-182 [13] = assay: Inhibition of TGFbeta1-induced migration in human SNU182 cells at 40 uM measured after 48 hrs in presence of zingerone by wound healing assay; type: functional, cell-based
In short: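 Wound healing: SNU182 monolayers at about 90% confluence scratched with a pipette tip and washed. Medium with TGF-β1, with or without 40 µM mixture, then added. Wound imaged at 0 and 48 h; relative motility from cell surface area. Mean±SD of triplicates.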

SNU-182 [14] = assay: Inhibition of TGFbeta1-induced invasion in human SNU182 cells at 40 uM measured after 48 hrs in presence of zingerone by microscopic method; type: functional, cell-based
In short: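 Matrigel invasion chamber: SNU182 cells in the inner chamber received TGF-β1 with or without the mixture for 48 h. Cells on the lower surface stained, imaged at 200×, and counted. Mean±SD of triplicates.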

SNU-182 [15] = assay: Inhibition of TGFbeta1-induced epithelial-mesenchymal transition in human SNU182 cells assessed as reduction in MMP2 mRNA expression preincubated for 2 hrs followed by TGFbeta1 addition measured after 48 hrs in presence of zingerone by qRT-PCR method; type: functional, cell-based; in short: as §2
Homo sapiens [16] = species on record: Homo sapiens; assay: Inhibition of TGFbeta1-induced NF-kB binding activity in human SNU182 cells at 20 to 40 uM measured after 48 hrs in presence of zingerone by luciferase reporter gene assay; type: cell-based; in short: as §3

Sequence of Mitogen-activated protein kinase; ERK1/ERK2 (Homo sapiens) (P27361 whole entry, looked up): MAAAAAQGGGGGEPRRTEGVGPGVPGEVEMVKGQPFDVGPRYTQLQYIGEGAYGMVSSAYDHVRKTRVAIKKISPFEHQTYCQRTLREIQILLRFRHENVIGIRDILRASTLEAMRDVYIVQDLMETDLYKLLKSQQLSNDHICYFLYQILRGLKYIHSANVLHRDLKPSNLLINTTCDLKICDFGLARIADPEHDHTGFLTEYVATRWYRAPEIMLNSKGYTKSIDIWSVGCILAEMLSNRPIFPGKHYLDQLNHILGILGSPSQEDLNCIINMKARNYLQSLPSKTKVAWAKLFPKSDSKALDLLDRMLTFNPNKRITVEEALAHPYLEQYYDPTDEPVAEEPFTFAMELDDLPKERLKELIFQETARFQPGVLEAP
Sequence of Mitogen-activated protein kinase; ERK1/ERK2 (Homo sapiens) (P28482 whole entry, looked up): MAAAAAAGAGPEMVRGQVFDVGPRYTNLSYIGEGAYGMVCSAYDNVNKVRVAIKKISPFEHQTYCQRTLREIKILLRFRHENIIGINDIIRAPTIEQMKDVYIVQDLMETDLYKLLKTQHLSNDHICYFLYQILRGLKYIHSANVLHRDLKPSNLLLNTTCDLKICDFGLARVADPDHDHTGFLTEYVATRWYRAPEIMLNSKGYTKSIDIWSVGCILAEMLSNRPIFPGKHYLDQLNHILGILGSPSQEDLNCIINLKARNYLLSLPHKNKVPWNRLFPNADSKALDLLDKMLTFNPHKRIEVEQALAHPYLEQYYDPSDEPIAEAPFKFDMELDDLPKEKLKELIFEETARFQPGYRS
Sequence of Mothers against decapentaplegic homolog 2 (Homo sapiens) (Q15796 whole entry): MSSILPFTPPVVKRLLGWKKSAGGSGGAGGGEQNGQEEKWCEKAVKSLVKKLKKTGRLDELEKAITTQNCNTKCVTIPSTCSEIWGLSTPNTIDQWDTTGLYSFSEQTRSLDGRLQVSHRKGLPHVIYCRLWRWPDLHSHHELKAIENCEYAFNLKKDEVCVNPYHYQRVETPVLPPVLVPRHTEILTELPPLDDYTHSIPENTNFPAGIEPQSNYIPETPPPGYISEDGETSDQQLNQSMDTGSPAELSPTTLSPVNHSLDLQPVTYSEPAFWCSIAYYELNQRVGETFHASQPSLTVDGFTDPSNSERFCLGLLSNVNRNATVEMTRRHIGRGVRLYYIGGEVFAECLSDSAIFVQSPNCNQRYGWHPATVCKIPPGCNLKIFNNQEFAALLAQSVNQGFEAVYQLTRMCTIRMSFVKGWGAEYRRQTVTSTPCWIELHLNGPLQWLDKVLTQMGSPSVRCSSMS

inhibition [6]: Active
inhibition [7]: Dose-dependent effect
SMILES: COc1cc(CCC(C)=O)ccc1O
inhibition (SNU-182 [1]): inactive
inhibition (SNU-182 [2]): Dose-dependent effect
inhibition (SNU-182 [3]): Dose-dependent effect
inhibition (SNU-182 [4]): inactive
inhibition (SNU-182 [5]): Active
inhibition (Homo sapiens [8]): Active

SMILES: CCn1c2ccccc2c2cc(/C=C/C(=O)CCc3ccc(O)c(OC)c3)ccc21
growth inhibition (GI) (SNU-182 [9]): Dose-dependent effect
growth at 50 µM (SNU-182 [10]): 40%
inhibition (SNU-182 [11]): inactive
inhibition [12]: Active
inhibition (SNU-182 [13]): Active
inhibition (SNU-182 [14]): Active
inhibition (SNU-182 [15]): Dose-dependent effect
inhibition (Homo sapiens [16]): Active
